ChEMBL document CHEMBL3352352, “Structure-Based Drug Design of Novel, Potent, and Selective Azabenzimidazoles (ABI) as ATR Inhibitors” (ACS Med Chem Lett, 2015)
In brackets after ≈: the same amount, converted by molar mass. Activity calls are given as the source filed them. The calls are words filed in the database; no cut-off is given here.

Experiments:
[1] = biological target: Serine/threonine-protein kinase ATR (Homo sapiens, UniProt Q13535); assay: Inhibition of human ATR using ATP substrate measured after 3 hrs
Sequence of Serine/threonine-protein kinase ATR (Q13535 whole entry): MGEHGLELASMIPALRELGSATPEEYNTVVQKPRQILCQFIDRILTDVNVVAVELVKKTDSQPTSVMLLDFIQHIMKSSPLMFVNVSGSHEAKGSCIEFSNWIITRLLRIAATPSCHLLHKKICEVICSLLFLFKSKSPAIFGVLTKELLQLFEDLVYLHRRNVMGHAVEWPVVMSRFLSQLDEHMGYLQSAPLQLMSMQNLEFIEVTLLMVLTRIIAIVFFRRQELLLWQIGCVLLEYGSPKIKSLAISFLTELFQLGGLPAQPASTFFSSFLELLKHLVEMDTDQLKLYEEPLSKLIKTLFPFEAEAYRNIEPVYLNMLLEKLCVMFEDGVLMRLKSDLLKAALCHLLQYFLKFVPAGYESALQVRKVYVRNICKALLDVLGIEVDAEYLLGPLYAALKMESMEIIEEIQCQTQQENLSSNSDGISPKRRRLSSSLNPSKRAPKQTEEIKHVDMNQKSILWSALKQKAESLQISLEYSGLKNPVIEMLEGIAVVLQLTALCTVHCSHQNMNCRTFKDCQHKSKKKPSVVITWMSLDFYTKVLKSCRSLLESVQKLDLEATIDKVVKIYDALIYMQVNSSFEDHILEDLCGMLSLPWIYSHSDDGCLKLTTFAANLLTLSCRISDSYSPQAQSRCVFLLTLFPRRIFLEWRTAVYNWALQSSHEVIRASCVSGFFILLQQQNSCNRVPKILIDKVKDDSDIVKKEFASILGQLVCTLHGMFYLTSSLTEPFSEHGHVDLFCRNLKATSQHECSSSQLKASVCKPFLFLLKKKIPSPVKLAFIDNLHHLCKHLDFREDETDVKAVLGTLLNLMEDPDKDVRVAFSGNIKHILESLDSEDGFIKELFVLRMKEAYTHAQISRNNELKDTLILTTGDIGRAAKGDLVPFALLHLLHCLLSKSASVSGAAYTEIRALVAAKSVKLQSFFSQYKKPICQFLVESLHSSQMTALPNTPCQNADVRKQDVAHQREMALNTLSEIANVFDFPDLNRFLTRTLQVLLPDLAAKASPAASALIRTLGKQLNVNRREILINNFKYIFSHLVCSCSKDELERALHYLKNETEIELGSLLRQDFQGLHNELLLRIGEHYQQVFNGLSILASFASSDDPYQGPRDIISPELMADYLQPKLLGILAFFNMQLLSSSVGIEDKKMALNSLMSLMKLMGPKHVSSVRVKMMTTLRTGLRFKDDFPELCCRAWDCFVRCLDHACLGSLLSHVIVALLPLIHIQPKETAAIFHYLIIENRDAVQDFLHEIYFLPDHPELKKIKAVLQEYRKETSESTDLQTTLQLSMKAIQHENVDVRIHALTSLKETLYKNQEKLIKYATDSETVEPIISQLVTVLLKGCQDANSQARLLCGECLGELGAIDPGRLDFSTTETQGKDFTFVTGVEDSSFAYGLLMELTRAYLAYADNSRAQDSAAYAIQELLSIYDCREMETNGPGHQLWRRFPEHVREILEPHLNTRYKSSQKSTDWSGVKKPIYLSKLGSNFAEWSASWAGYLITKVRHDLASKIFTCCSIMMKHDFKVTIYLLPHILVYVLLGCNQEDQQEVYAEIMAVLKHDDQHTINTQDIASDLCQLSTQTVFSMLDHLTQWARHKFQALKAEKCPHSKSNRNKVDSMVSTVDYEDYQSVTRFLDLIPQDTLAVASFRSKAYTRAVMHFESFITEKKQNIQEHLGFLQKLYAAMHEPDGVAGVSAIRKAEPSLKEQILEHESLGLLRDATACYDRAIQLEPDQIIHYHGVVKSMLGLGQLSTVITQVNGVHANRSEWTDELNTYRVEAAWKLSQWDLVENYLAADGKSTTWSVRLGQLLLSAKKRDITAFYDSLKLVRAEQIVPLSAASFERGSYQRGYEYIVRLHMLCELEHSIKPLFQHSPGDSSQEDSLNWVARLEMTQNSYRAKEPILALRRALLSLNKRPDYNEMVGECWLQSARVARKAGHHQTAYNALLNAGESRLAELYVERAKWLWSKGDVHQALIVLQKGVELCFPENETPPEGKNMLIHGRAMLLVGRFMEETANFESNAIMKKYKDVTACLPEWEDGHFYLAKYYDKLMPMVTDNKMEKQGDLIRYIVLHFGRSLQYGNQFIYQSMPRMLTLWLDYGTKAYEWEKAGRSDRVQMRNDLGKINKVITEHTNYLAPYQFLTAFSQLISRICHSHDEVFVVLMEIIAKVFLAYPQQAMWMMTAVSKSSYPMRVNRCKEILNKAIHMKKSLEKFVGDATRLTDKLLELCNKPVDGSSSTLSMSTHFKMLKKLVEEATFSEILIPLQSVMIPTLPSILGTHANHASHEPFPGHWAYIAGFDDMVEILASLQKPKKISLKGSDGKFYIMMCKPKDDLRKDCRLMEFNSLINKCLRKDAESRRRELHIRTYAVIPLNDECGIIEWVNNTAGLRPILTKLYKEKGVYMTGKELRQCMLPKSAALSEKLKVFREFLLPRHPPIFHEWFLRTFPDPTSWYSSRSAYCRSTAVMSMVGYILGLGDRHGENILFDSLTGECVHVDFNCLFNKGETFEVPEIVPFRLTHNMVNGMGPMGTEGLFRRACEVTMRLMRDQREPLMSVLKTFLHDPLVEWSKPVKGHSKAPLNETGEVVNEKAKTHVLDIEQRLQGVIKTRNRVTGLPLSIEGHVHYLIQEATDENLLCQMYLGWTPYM

[2] = biological target: T1, Serine/threonine-protein kinase Chk1 (Homo sapiens, UniProt O14757); assay: Inhibition of full-length Chk1 in HeLa S3 cells assessed as phosphorylation at Ser345 after 4 hrs; format: cell-based
T1 sequence (O14757 whole entry): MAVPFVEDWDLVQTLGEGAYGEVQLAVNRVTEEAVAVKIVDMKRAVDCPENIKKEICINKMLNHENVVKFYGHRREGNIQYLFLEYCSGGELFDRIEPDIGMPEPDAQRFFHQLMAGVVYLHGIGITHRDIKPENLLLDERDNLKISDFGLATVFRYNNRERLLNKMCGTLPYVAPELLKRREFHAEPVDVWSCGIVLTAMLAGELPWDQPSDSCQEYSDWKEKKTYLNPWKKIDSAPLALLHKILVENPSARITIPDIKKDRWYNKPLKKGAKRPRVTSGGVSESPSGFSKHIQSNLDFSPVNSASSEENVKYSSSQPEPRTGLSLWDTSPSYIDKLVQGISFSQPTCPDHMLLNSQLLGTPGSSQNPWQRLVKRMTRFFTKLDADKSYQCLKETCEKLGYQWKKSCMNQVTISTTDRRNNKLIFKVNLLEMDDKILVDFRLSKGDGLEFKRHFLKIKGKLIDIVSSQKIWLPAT
In short: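 HeLa S3 cells exposed to 1 µM gemcitabine together with test compound for 4 hr; read-out is Ser345-phosphorylated Chk1.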

[3] = Solubility of the compound in PBS buffer at pH 7 by shake flask equilibrium solubility assay
[4] = Apparent permeability from apical to basolateral side in human Caco2 cells at 10 uM and pH 7.4; conditions: Caco-2, pH 7.4
[5] = Apparent permeability from basolateral to apical side in human Caco2 cells at 10 uM and pH 7.4; conditions: Caco-2, pH 7.4
[6] = Clearance in Sprague-Dawley rat at 2.5 mg/kg, iv and 5 mg/kg, po; format: ADME, organism-based; conditions: in vivo
[7] = biological target: T2, Serine-protein kinase ATM (Homo sapiens, UniProt Q13315); assay: Inhibition of ATM (unknown origin) at 2 uM
[8] = biological target: T3, DNA-dependent protein kinase catalytic subunit (Homo sapiens, UniProt P78527); assay: Inhibition of DNAPK (unknown origin) at 10 uM
[9] = biological target: T4, Phosphatidylinositol 4,5-bisphosphate 3-kinase catalytic subunit alpha isoform (Homo sapiens, UniProt P42336); assay: Inhibition of PI3Kalpha (unknown origin) at <8 uM
T4 sequence (P42336 whole entry, canonical isoform): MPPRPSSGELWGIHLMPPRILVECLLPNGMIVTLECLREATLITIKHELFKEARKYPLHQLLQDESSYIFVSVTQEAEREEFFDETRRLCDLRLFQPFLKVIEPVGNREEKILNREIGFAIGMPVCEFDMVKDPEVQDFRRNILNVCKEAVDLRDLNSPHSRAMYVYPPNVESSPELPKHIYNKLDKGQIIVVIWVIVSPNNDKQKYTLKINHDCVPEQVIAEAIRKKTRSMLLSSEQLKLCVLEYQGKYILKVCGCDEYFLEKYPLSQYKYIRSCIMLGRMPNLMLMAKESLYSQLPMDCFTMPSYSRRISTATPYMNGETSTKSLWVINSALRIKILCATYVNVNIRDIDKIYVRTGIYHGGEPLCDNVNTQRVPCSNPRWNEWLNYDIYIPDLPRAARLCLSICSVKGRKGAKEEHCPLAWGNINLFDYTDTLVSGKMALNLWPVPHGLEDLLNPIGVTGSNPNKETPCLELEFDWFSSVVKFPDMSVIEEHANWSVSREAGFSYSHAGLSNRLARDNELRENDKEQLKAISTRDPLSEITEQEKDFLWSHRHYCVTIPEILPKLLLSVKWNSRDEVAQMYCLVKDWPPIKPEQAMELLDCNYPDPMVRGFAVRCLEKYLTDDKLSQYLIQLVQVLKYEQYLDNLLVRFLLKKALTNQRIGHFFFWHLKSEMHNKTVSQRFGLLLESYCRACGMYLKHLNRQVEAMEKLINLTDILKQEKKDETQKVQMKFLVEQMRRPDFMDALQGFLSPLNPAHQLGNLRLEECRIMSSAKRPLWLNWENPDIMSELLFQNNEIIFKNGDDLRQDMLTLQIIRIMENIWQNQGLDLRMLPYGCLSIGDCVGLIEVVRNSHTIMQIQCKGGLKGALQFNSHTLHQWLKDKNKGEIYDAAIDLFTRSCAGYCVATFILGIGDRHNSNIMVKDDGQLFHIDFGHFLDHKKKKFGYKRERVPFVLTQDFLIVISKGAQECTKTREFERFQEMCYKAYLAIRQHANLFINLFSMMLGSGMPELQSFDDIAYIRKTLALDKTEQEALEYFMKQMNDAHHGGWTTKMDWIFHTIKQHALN

[10] = biological target: Phosphatidylinositol 4,5-bisphosphate 3-kinase catalytic subunit beta isoform (Homo sapiens) (UniProt P42338); assay: Inhibition of PI3Kbeta (unknown origin) at <8 uM
[11] = biological target: Phosphatidylinositol 4,5-bisphosphate 3-kinase catalytic subunit gamma isoform (Homo sapiens) (UniProt P48736); assay: Inhibition of PI3Kgamma (unknown origin) at <8 uM
[12] = biological target: T5, Phosphatidylinositol 4,5-bisphosphate 3-kinase catalytic subunit delta isoform (Homo sapiens) (UniProt O00329); assay: Inhibition of PI3Kdelta (unknown origin) at <8 uM
T5 sequence (whole entry): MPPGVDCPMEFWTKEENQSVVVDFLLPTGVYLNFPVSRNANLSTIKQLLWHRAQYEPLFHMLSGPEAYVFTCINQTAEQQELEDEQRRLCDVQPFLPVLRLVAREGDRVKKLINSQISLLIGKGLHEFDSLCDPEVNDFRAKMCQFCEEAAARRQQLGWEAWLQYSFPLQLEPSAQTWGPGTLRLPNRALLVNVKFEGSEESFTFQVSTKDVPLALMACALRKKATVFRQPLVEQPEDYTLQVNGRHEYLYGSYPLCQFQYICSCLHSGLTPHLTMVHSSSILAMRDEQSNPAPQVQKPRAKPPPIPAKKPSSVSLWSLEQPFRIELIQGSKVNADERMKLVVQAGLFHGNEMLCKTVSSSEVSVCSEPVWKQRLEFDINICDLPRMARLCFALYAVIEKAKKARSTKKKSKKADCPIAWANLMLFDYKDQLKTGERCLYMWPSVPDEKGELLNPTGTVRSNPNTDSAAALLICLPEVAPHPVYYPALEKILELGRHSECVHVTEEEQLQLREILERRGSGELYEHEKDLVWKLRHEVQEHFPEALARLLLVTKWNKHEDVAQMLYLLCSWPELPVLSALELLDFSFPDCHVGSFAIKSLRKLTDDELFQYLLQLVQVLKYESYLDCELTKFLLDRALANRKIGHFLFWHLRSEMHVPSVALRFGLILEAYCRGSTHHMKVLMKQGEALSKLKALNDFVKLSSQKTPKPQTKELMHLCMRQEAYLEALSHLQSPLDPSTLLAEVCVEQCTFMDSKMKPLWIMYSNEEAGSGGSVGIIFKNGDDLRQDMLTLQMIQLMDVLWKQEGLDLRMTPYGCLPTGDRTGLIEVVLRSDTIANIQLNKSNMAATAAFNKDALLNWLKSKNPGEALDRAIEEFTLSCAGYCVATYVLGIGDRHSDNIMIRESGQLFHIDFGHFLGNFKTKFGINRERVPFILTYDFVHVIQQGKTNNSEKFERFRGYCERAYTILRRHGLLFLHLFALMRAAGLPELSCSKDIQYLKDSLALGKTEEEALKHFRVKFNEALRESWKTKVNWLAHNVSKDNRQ

Cytochrome P450 3A4 = Cytochrome P450 3A4 (Homo sapiens, UniProt P08684); assay: Inhibition of CYP3A4 (unknown origin); format: ADME
Cytochrome P450 2D6 [13] = biological target: T6, Cytochrome P450 2D6 (Homo sapiens, UniProt P10635); assay: Inhibition of CYP2D6 (unknown origin); format: ADME
T6 sequence (P10635 whole entry): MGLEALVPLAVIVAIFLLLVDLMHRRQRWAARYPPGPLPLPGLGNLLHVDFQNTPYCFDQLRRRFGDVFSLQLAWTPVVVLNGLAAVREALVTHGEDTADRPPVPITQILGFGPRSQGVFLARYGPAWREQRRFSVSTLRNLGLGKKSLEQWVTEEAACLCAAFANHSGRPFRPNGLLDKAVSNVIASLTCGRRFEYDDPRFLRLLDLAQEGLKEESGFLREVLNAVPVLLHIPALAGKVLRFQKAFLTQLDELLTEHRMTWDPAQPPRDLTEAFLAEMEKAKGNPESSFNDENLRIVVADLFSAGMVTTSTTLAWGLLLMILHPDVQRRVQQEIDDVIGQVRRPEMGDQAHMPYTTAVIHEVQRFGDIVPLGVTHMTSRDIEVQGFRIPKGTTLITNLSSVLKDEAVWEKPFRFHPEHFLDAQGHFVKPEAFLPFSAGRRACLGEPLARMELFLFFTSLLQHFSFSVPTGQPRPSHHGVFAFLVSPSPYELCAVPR

Cytochrome P450 2C9 [14] = biological target: T7, Cytochrome P450 2C9 (Homo sapiens, UniProt P11712); assay: Inhibition of CYP2C9 (unknown origin); format: ADME
T7 sequence (P11712 whole entry): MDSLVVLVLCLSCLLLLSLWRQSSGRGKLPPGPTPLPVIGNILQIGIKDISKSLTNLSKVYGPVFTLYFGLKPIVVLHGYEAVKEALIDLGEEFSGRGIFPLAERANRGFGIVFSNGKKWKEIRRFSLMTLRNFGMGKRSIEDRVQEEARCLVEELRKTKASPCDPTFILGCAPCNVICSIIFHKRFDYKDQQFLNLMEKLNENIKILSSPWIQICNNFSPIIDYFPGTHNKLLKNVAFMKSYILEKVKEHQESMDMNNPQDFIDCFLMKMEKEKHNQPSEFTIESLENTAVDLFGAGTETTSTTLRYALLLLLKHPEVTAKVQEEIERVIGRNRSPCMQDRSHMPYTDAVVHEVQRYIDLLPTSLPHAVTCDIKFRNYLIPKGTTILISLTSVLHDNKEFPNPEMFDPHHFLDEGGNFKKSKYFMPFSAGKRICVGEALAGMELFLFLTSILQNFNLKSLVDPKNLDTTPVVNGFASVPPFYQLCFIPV

Cytochrome P450 1A2 [15] = biological target: T8, Cytochrome P450 1A2 (Homo sapiens, UniProt P05177); assay: Inhibition of CYP1A2 (unknown origin); format: ADME
T8 sequence (P05177 whole entry): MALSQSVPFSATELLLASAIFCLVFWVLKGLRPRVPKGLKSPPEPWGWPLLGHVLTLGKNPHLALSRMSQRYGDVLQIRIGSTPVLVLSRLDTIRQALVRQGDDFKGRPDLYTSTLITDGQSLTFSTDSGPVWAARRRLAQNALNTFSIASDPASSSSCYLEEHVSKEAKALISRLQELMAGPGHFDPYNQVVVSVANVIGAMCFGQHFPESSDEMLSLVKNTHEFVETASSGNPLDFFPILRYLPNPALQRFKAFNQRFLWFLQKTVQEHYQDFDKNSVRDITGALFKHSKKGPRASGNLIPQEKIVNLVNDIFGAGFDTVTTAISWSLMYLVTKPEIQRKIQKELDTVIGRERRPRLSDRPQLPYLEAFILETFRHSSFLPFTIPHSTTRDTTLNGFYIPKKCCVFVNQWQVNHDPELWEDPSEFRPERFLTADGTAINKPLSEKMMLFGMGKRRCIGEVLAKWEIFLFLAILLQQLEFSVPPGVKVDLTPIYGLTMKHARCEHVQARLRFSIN

Cytochrome P450 2D6 [16] = biological target: T6, Cytochrome P450 2D6; assay: Time dependent inhibition of CYP2D6 in human liver microsomes; format: ADME; conditions: TDE = time-dependent effect
Cytochrome P450 2C9 [17] = biological target: T7, Cytochrome P450 2C9; assay: Time dependent inhibition of CYP2C9 in human liver microsomes; format: ADME; conditions: TDE = time-dependent effect
Cytochrome P450 1A2 [18] = biological target: T8, Cytochrome P450 1A2; assay: Time dependent inhibition of CYP1A2 in human liver microsomes; format: ADME; conditions: TDE = time-dependent effect
[19] = biological target: Serine/threonine-protein kinase mTOR (Homo sapiens, UniProt P42345); assay: Inhibition of mTOR (unknown origin)
[20] = biological target: T4, Phosphatidylinositol 4,5-bisphosphate 3-kinase catalytic subunit alpha isoform; assay: Inhibition of PI3Kalpha (unknown origin)
[21] = Intrinsic clearance in mouse liver microsomes; format: ADME; conditions: read-out: CLH
In short: (§1)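 Liver microsomes from mouse, rat or human; intrinsic clearance scaled to hepatic blood flow.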

[22] = Intrinsic clearance in rat liver microsomes; format: ADME; conditions: read-out: CLH; in short: as §1
[23] = Intrinsic clearance in human liver microsomes; format: ADME; conditions: read-out: CLH; in short: as §1
[24] = Oral bioavailability in Sprague-Dawley rat at 5 mg/kg; format: ADME, organism-based; conditions: in vivo
[25] = Volume of distribution at steady state in Sprague-Dawley rat at 2.5 mg/kg, iv and 5 mg/kg, po; format: ADME, organism-based; conditions: in vivo, read-out: Vdss
[26] = biological target: Voltage-gated inwardly rectifying potassium channel KCNH2 (Homo sapiens, UniProt Q12809); assay: Inhibition of human ERG channel by dofetilide binding assay
[27] = biological target: T2, Serine-protein kinase ATM; assay: Inhibition of ATM (unknown origin)
[28] = biological target: T3, DNA-dependent protein kinase catalytic subunit; assay: Inhibition of DNAPK (unknown origin)
[29] = Growth inhibition of human HT144 cells after 72 hrs by Cell Titer Glow assay; format: functional, cell-based; conditions: HT-144, 72 h
In short: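 Cell Titer Glo viability read-out after 72 hr continuous compound exposure.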

[30] = Half life in Sprague-Dawley rat at 2.5 mg/kg, iv and 2.5 mg/kg, po; conditions: in vivo

SMILES	IC50 [1] [nM]	solubility thermodynamic [3] [µM]	Papp A→B at 10 µM [4] [×10⁻⁶ cm/s]	Papp B→A at 10 µM [5] [×10⁻⁶ cm/s]	clearance [6] [mL/min/kg]	IC50 [20] [nM]	bioavailability [24] [%]	further results
O=C(NC1CC1)c1cn2c(N3CCOCC3)nc(-c3cccc4[nH]ccc34)cc2n1	39							
C[C@@H]1COCCN1c1nc(-c2cccc3[nH]ccc23)cc2nccn12	95					> 10000		
CS(=O)(=O)Cn1cnc2c(N3C4CCC3COC4)nc(-c3cncc4[nH]ccc34)cc21	34							
c1cc(-c2cc3nccn3c(N3CCOCC3)n2)c2cc[nH]c2c1	96	56 (≈ 17.9 µg/mL)				> 10000		
C[C@@H]1COCCN1c1nc(-c2nncc3[nH]ccc23)cc2c1ncn2C	0.5	> 2400	3.6	38	34		7.5	IC50 [26]: > 30000 nM; IC50 (Cytochrome P450 3A4): > 24000 nM; IC50 (Cytochrome P450 2D6 [13]): > 24000 nM; IC50 (Cytochrome P450 2C9 [14]): > 24000 nM; IC50 (Cytochrome P450 1A2 [15]): > 24000 nM; IC50 [19]: > 13000 nM; Vd [25]: 1.8 L/kg; IC50 [27]: 15000 nM; IC50 [28]: > 25000 nM; IC50 [29]: 350 nM; half-life [30]: 2 h
C[C@@H]1COCCN1c1nc(-c2c(F)ncc3[nH]ccc23)cc2c1ncn2C	0.1	> 2300	38	38	20		66	IC50 [2]: 96 nM; Vd [25]: 1.2 L/kg
CS(=O)(=O)Cn1cnc2c(N3C4CCC3COC4)nc(-c3cnc(N)nc3)cc21	190							

Now from value to compound, other results behind:

IC50 [1] [nM]	solubility thermodynamic [3] [µM]	Papp A→B at 10 µM [4] [×10⁻⁶ cm/s]	Papp B→A at 10 µM [5] [×10⁻⁶ cm/s]	clearance [6] [mL/min/kg]	IC50 [20] [nM]	bioavailability [24] [%]	SMILES	further results
6							C[C@@H]1COCCN1c1nc(-c2cnc(N)nc2)cc2c1ncn2CS(C)(=O)=O	
0.2	> 770	2	37	114			C[C@@H]1COCCN1c1nc(-c2cncc3[nH]ccc23)cc2c1ncn2[C@@H](C)S(C)(=O)=O	IC50 [2]: 80 nM; inhibition [7]: inactive; inhibition [8]: inactive; inhibition [9]: inactive; inhibition [10]: inactive; inhibition [11]: inactive; inhibition [12]: inactive; IC50 (Cytochrome P450 3A4): > 40000 nM; IC50 (Cytochrome P450 2D6 [13]): > 40000 nM; IC50 (Cytochrome P450 2C9 [14]): > 40000 nM; IC50 (Cytochrome P450 1A2 [15]): > 40000 nM; inhibition (INH) (Cytochrome P450 2D6 [16]): tde; inhibition (INH) (Cytochrome P450 2C9 [17]): tde; inhibition (INH) (Cytochrome P450 1A2 [18]): tde; IC50 [19]: > 4600 nM
1							C[C@@H]1COCCN1c1nc(-c2cccc3[nH]ccc23)cc2c1ncn2CS(C)(=O)=O	EC50 [2]: 570 nM
5	193 (≈ 79.4 µg/mL)	14	58	14	> 10000	96	CS(=O)(=O)Cn1cnc2c(N3CCOCC3)nc(-c3cccc4[nH]ccc34)cc21	EC50 [2]: 3300 nM; CLint scaled [21]: 31 mL/min/kg; CLint scaled [22]: 30 mL/min/kg; CLint scaled [23]: 6 mL/min/kg
26					> 10000		c1cc(-c2cc3c(ncn3CC3CC3)c(N3CCOCC3)n2)c2cc[nH]c2c1	
				49		18	C[C@@H]1COCCN1c1nc(-c2cncc3[nH]ccc23)cc2c1ncn2C	IC50 [2]: 84 nM; IC50 [19]: 7500 nM; Vd [25]: 2.3 L/kg
